{"source": "paper PMC7058367", "about": "(Biochemical pharmacology, 2018)", "key": {"[1]": {"biological_target": "GluN1/GluN2D^ΔCTD receptors (Rattus norvegicus, UniProt P35439+Q62645)", "sequence (Q62645 28-869 limits assumed, stated change not applied, other chains not shown)": "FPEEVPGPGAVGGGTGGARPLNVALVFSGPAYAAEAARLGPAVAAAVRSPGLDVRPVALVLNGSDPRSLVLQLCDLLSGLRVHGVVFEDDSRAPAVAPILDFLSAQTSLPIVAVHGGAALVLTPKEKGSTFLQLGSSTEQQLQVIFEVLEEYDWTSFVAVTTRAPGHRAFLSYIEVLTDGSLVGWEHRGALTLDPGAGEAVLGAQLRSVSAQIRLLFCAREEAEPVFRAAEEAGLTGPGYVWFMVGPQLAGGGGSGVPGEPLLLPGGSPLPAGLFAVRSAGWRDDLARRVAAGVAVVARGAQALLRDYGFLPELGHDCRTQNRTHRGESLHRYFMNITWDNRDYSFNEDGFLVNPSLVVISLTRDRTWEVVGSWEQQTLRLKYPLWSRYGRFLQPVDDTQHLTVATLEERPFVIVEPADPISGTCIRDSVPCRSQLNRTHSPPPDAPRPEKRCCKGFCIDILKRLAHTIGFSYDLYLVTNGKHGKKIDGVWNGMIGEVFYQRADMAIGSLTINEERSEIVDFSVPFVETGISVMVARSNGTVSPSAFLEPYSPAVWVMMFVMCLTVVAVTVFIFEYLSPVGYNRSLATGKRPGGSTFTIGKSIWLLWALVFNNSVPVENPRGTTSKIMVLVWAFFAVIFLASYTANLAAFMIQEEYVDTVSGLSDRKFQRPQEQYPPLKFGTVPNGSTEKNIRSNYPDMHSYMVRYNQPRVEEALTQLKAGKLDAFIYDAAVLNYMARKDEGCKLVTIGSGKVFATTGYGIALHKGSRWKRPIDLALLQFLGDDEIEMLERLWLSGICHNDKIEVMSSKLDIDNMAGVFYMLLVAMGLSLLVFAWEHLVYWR", "format": "cell-based", "settings": "50 µM compound; 10 µM L-glutamate/10 µM glycine (Fig. 1C)"}, "[2]": {"tested_on": "GluN1/GluN2D^ΔCTD receptors", "format": "cell-based, rat", "settings": "50 µM compound; compared to wildtype"}, "[3]": {"biological_target": "GluN1^ΔCTD/GluN2D receptors (Rattus norvegicus, UniProt P35439+Q62645)", "sequence (Q62645 28-1323, stated change not applied, other chains not shown)": "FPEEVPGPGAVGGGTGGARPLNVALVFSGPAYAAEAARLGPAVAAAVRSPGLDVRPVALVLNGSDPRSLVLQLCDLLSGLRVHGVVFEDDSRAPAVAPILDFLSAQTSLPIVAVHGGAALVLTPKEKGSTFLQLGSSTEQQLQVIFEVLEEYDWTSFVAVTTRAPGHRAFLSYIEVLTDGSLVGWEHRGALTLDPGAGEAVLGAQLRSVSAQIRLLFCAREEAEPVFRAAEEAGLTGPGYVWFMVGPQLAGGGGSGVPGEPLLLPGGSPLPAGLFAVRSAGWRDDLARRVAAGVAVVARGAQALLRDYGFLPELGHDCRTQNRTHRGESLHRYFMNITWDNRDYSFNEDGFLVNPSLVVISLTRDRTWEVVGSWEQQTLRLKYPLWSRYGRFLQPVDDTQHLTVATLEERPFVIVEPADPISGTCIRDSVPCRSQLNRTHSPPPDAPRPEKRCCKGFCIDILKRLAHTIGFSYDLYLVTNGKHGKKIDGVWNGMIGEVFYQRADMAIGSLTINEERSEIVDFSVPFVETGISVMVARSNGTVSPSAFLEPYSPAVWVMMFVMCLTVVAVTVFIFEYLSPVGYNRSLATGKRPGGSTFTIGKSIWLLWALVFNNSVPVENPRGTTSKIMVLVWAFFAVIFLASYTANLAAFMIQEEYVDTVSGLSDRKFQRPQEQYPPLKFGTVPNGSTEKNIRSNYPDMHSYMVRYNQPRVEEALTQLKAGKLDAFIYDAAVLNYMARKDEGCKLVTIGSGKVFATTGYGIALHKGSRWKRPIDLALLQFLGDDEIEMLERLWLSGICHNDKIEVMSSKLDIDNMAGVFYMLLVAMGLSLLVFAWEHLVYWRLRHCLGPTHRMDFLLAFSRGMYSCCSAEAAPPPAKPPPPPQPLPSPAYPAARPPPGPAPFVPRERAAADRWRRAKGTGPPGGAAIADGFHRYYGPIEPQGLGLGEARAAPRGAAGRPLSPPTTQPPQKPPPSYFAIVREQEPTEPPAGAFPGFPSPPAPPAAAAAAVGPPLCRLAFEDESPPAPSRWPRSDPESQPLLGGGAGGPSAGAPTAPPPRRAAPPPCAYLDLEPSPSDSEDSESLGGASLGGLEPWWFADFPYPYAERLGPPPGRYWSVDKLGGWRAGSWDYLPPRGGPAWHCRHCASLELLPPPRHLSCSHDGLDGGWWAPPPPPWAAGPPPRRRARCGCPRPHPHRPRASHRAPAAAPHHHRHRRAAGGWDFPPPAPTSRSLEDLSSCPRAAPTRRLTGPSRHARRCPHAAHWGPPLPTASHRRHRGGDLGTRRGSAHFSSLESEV", "format": "cell-based", "settings": "50 µM compound; 10 µM L-glutamate/10 µM glycine (Fig. 1D)", "in_short": "(§1)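 Xenopus laevis oocytes were injected with GluN1a and GluN2 RNA at a 1:3 molar ratio. The CTD was removed by a stop codon at GluN1 838K or GluN2C 855K, and 10-20-fold more RNA than wild type was injected. Oocytes were kept in ND-96 at 17 °C for 1-5 days. TEVC was run at -60 mV in Ba2+ buffer (pH 7.4). […] Full-length receptors were run alternately on the same day and oocyte batch. Values are mean ± s.e.m.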"}, "[4]": {"biological_target": "GluN1/GluN2A receptors (Rattus norvegicus, UniProt P35439+Q00959)", "format": "cell-based", "in_short": "(§2)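 Xenopus laevis oocytes were injected with GluN1a:GluN2 RNA at a 1:3 molar ratio (15-30 ng total; 10-20-fold more for CTD-deleted subunits) and kept in ND-96 at 17 °C for 1-5 days. TEVC was run at -60 mV in 116 mM NaCl, 2 mM KCl, 0.3 mM BaCl2, 5 mM HEPES, pH 7.4. […] Full-length controls came from the same batch and day; mean ± s.e.m.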"}, "[5]": {"biological_target": "GluN1/GluN2B^ΔCTD receptors (Rattus norvegicus, UniProt P35439+Q00960)", "format": "cell-based", "settings": "50 µM compound; 10 µM L-glutamate/10 µM glycine (Fig. 1C)"}, "[6]": {"biological_target": "GluN1^ΔCTD/GluN2A receptors (Rattus norvegicus, UniProt P35439+Q00959)", "format": "cell-based", "settings": "50 µM compound; 10 µM L-glutamate/10 µM glycine (Fig. 1D)", "in_short": "as §2"}, "[7]": {"biological_target": "GluN1/GluN2B receptors (Rattus norvegicus, UniProt P35439+Q00960)", "format": "cell-based"}, "[8]": {"biological_target": "GluN1/GluN2C receptors (Rattus norvegicus, UniProt P35439+Q00961)", "sequence (Q00961 20-1237, other chains not shown)": "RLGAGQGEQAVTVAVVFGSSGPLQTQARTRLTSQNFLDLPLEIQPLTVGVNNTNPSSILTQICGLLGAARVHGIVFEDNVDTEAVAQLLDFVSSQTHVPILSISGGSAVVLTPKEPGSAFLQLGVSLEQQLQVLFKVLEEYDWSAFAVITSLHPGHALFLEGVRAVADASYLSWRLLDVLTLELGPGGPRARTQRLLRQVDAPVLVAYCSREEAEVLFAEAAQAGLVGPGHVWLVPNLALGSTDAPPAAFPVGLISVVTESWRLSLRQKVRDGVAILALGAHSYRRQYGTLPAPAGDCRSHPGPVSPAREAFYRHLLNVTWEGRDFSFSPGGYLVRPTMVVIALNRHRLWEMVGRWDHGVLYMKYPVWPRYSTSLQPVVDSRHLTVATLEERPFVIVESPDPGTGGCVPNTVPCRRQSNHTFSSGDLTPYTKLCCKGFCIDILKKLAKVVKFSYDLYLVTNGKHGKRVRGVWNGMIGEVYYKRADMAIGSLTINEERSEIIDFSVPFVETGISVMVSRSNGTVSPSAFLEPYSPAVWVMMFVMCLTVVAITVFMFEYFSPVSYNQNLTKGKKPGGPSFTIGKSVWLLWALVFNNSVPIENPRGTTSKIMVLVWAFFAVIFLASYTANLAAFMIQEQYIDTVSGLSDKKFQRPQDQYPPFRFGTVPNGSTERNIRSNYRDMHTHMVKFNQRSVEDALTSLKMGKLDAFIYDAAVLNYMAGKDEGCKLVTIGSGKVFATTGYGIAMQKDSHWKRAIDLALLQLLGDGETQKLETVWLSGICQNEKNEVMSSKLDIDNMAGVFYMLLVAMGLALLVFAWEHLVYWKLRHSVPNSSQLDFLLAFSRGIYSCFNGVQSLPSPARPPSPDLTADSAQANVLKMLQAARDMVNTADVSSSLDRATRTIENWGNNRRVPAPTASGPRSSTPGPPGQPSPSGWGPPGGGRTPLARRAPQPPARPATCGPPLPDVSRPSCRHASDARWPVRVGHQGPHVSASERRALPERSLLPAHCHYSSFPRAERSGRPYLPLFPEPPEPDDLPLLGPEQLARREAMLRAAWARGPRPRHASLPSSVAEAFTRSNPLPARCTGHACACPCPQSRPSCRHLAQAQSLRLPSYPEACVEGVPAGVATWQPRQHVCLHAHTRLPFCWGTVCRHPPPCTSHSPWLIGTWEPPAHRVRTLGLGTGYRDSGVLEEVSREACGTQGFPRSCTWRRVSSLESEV", "format": "cell-based", "settings": "5 mM EGTA injected vs controls (Fig. 6C, G)", "in_short": "(§3)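 Oocytes expressed wild-type GluN1a/GluN2 receptors from 15-30 ng RNA (1:3 molar) and were held in ND-96 at 17 °C for 1-5 days. For Ca2+ chelation, 5 mM EGTA (50 nL) was injected 1-2 h before recording, with uninjected and water-injected oocytes as controls. TEVC was run at -60 mV in 116 mM NaCl, 2 mM KCl, 0.3 mM BaCl2, 5 mM HEPES (pH 7.4). […] Values are mean ± s.e.m.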"}, "[9]": {"tested_on": "GluN1 CTD in neurons expressing GluN1-GFP, GluN2A and GluN1-mCherry", "test": "CTD-FRET", "format": "cell-based, rat", "settings": "75 µM compound, absence of agonists, imaged 10 min after application (Fig. 8)", "in_short": "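Rat primary hippocampal neurons were transfected at DIV 7-10 with ~2 µg total DNA (GluN1-GFP, GluN2A, GluN1-mCherry) by lipofection and imaged at 16-18 DIV in 0.87x HBSS, 5 mM HEPES, 1 mM glucose, 2.5 mM MgCl2, 0.5 mM CaCl2. Baseline and 10 min post-compound two-photon FLIM images were taken, each neuron imaged twice, compounds interleaved. Lifetimes were fit single-exponential and analysed blind; two preparations pooled.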"}, "[10]": {"biological_target": "GluN1/GluN2C^ΔCTD receptors (Rattus norvegicus, UniProt P35439+Q00961)", "sequence (Q00961 20-842, stated change not applied, other chains not shown)": "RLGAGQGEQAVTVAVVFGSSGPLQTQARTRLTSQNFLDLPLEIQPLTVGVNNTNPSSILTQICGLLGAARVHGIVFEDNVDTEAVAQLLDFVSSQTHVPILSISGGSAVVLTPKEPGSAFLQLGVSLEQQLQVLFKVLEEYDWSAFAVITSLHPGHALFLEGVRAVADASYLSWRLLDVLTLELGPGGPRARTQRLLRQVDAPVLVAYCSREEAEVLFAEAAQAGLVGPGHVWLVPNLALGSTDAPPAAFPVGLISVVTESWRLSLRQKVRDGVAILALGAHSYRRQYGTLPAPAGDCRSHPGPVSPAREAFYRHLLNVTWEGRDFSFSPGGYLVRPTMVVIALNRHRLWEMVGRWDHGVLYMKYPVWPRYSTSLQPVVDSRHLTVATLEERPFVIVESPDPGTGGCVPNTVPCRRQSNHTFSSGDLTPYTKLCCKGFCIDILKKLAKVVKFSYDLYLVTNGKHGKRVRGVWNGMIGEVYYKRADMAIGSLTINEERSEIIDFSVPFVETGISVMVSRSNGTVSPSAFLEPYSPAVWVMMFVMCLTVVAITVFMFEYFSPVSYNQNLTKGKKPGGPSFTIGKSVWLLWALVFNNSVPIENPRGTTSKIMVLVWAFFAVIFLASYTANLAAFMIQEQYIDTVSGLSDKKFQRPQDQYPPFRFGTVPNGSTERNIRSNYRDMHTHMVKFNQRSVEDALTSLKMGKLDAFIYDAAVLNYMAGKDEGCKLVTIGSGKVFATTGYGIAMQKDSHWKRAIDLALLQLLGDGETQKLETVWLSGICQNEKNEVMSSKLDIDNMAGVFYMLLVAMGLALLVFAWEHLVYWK", "test": "Two-electrode voltage clamp of GluN2C CTD-deleted receptors", "format": "cell-based", "settings": "50 µM compound; 10 µM L-glutamate/10 µM glycine (Fig. 1B,C)", "in_short": "as §1"}, "[11]": {"biological_target": "GluN1^ΔCTD/GluN2C receptors (Rattus norvegicus, UniProt P35439+Q00961)", "sequence (Q00961 20-1237, stated change not applied, other chains not shown)": "as the sequence (Q00961 20-1237, other chains not shown) above", "format": "cell-based", "settings": "50 µM compound; 10 µM L-glutamate/10 µM glycine (Fig. 1D)", "in_short": "as §2"}, "[12]": {"biological_target": "GluN1^ΔCTD/GluN2B receptors (Rattus norvegicus, UniProt P35439+Q00960)", "format": "cell-based", "settings": "50 µM compound; 10 µM L-glutamate/10 µM glycine (Fig. 1D)", "in_short": "as §2"}, "[13]": {"biological_target": "GluN1/GluN2D receptors (Rattus norvegicus, UniProt P35439+Q62645)", "sequence (Q62645 28-1323, other chains not shown)": "as the sequence (Q62645 28-1323, stated change not applied, other chains not shown) above", "format": "cell-based", "settings": "5 mM EGTA injected vs controls (Fig. 6D, H)", "in_short": "as §3"}, "[14]": {"biological_target": "GluN1/GluN2A^ΔCTD receptors (Rattus norvegicus, UniProt P35439+Q00959)", "format": "cell-based", "in_short": "as §2"}, "[15]": {"settings": "2 µM PMA for 10 minutes, 50 µM UBP684, 100 µM PS (Fig. 7E, F)"}, "[16]": {"settings": "10 µM FSK and 1 mM IBMX for 10 minutes, 50 µM UBP684, 100 µM PS (Fig. 7B, C)"}, "[17]": {"settings": "50 µM compound, control media for U73122 experiment (Fig. 6I)"}}, "note": "Where two headings read alike, the source gives them in different places."}
{"smiles": "CC(C)CCCc1ccc2cc(C(=O)O)ccc2c1", "note": "[UBP684]", "values": [{"measurement": "% potentiation of agonist-evoked current", "setting": "[1]", "value": "23 ± 4", "unit": "%"}, {"measurement": "reduction of potentiation by GluN2D CTD deletion compared to wildtype", "setting": "[2]", "value": "approximately 50%"}, {"measurement": "% potentiation of agonist-evoked current", "setting": "[3]", "value": "19 ± 7", "unit": "%"}, {"measurement": "effect of PKC activation by PMA on PAM activity", "setting": "[4]; [15]", "value": "larger % potentiation"}, {"measurement": "effect of PKA activation on % potentiation", "setting": "[4]; [16]", "value": "unchanged"}, {"measurement": "% potentiation of agonist response", "setting": "[4]; 50 µM compound, H2O-injected control oocytes (Fig. 6A)", "value": "47 ± 13", "unit": "%"}, {"measurement": "% potentiation of agonist-evoked current", "setting": "[4]; [17]", "value": "24 ± 5", "unit": "%"}, {"measurement": "% potentiation of agonist response", "setting": "[4]; 50 µM compound, oocytes injected with 5 mM EGTA (Fig. 6A)", "value": "9 ± 3", "unit": "%"}, {"measurement": "% potentiation of agonist response", "setting": "[4]; 50 µM compound, un-injected control oocytes (Fig. 6A)", "value": "54 ± 5", "unit": "%"}, {"measurement": "% potentiation of agonist-evoked current", "setting": "[5]", "value": "74.4 ± 7.0", "unit": "%"}, {"measurement": "% potentiation of agonist-evoked current", "setting": "[6]", "value": "3 ± 2", "unit": "%"}, {"measurement": "effect of PKC activation by PMA on PAM activity", "setting": "[7]; [15]", "value": "larger % potentiation"}, {"measurement": "effect of PKA activation on % potentiation", "setting": "[7]; [16]", "value": "unchanged"}, {"measurement": "% potentiation of agonist response", "setting": "[7]; 50 µM compound, H2O-injected control oocytes (Fig. 6B)", "value": "45 ± 5", "unit": "%"}, {"measurement": "% potentiation of agonist-evoked current", "setting": "[7]; [17]", "value": "33 ± 4", "unit": "%"}, {"measurement": "% potentiation of agonist response", "setting": "[7]; 50 µM compound, oocytes injected with 5 mM EGTA (Fig. 6B)", "value": "28 ± 2", "unit": "%"}, {"measurement": "% potentiation of agonist response", "setting": "[7]; 50 µM compound, un-injected control oocytes (Fig. 6B)", "value": "48 ± 4", "unit": "%"}, {"measurement": "effect of EGTA injection on potentiation/modulation", "setting": "[8]", "value": "no significant effect"}, {"measurement": "change of GluN1-GFP fluorescence lifetime (movement of the GluN1 CTD)", "setting": "[9]", "value": "significant increase"}, {"measurement": "% inhibition of agonist-evoked current", "setting": "[10]", "value": "20 ± 3", "unit": "%"}, {"measurement": "% potentiation of agonist-evoked current", "setting": "[11]", "value": "5 ± 3", "unit": "%"}, {"measurement": "% potentiation of agonist-evoked current", "setting": "[12]", "value": "44 ± 8", "unit": "%"}, {"measurement": "effect of EGTA injection on potentiation/modulation", "setting": "[13]", "value": "no significant effect"}, {"measurement": "effect of PKC activation by PMA on PAM activity", "setting": "[14]; 2 µM PMA for 10 minutes, 50 µM UBP684, 100 µM PS (Fig. 7G, H)", "value": "increased"}, {"measurement": "% potentiation of agonist-evoked current", "setting": "[14]; 50 µM compound, 10 µM L-glutamate/10 µM glycine (Fig. 1C)", "value": "27 ± 5", "unit": "%"}, {"measurement": "reduction of potentiation by GluN2A CTD deletion compared to wildtype", "setting": "[14]; 50 µM compound, compared to wildtype", "value": "approximately 50%"}]}
